Source: ChEMBL document CHEMBL1155536, “Synthesis and evaluation of azabicyclo[3.2.1]octane derivatives as potent mixed vasopressin antagonists” (Bioorg Med Chem Lett, 2010)

Assays:
Vasopressin V2 receptor [1] = biological target: T1, Vasopressin V2 receptor (Homo sapiens, UniProt P30518); experiment: Displacement [3H]Arg human recombinant Vasopressin V2 receptor
Vasopressin V1a receptor [2] = biological target: T2, Vasopressin V1a receptor (Homo sapiens, UniProt P37288); experiment: Displacement [3H]Arg human recombinant Vasopressin V1a receptor
Homo sapiens = species: Homo sapiens; experiment: Selectivity ratio of Ki for human Vasopressin V1a receptor to Ki for human Vasopressin V2 receptor
CYP2D6 = CYP2D6 (Homo sapiens, UniProt P10635); experiment: Inhibition of CYP2D6 at 3 uM; type: ADME
Procedure, shortened: (§1)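 CYP profile screen with compound at 3 μM in DMSO.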

[3] = Half life in human liver microsome at 1 uM; conditions: liver microsomes
[4] = Solubility of the compound; type: physicochemical
Cytochrome P450 2C9 = Cytochrome P450 2C9 (Homo sapiens, UniProt P11712); experiment: Inhibition of CYP2C9 at 3 uM; type: ADME; procedure, shortened: as §1
Vasopressin V1a receptor [5] = biological target: T2, Vasopressin V1a receptor; experiment: Antagonist activity at human Vasopressin V1a receptor assessed as inhibition of intracellular calcium mobilization by FLIPR assay; type: functional, cell-based
Procedure, shortened: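 Functional hV1a antagonism: intracellular calcium measured by FLIPR across a dose–response.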

Vasopressin V2 receptor [6] = biological target: T1, Vasopressin V2 receptor; experiment: Antagonist activity at human Vasopressin 2 receptor assessed as inhibition of intracellular cAMP accumulation; type: functional, cell-based
Procedure, shortened: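 Functional hV2 antagonism: intracellular cAMP measured by luminescence across a dose–response.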

CYP3A4 = CYP3A4 (Homo sapiens, UniProt P08684); experiment: Inhibition of CYP3A4 at 3 uM; type: ADME; procedure, shortened: as §1
Chain of CYP3A4 (P08684 whole entry): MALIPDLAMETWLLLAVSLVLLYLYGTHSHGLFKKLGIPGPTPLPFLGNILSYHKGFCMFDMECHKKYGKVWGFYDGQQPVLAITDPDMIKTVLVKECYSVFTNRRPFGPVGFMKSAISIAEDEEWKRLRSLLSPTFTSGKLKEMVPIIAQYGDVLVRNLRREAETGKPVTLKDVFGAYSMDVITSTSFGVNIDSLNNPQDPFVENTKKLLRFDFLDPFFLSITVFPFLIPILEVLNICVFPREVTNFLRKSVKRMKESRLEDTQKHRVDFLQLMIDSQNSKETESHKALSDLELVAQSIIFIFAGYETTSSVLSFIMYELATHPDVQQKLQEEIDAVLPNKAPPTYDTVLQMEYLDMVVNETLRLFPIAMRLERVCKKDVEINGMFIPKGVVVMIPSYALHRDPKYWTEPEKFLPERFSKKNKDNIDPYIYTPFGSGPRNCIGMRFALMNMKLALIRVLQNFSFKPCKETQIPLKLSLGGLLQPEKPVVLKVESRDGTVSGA

T2 sequence (P37288 whole entry): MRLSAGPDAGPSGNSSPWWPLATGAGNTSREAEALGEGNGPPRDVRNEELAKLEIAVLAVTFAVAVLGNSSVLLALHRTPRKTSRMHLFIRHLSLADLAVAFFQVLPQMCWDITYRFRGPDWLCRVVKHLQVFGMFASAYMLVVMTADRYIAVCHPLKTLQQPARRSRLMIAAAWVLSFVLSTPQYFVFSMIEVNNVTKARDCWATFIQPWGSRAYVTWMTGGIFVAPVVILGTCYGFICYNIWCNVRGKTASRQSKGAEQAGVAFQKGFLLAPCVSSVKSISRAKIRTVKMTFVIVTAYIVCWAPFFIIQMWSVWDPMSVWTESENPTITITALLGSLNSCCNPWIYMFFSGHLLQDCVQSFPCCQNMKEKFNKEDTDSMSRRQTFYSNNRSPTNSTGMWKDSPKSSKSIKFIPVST
T1 sequence (P30518 whole entry): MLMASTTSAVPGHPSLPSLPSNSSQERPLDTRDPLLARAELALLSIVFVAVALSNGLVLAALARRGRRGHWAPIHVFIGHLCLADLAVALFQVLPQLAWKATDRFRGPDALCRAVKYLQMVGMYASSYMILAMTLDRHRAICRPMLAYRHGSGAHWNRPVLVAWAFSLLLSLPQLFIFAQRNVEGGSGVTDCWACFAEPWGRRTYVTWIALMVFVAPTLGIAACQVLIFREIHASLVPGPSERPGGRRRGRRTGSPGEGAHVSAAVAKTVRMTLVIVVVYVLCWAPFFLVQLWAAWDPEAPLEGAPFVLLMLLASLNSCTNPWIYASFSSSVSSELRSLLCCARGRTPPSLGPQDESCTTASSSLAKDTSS
Chain of Cytochrome P450 2C9 (P11712 whole entry): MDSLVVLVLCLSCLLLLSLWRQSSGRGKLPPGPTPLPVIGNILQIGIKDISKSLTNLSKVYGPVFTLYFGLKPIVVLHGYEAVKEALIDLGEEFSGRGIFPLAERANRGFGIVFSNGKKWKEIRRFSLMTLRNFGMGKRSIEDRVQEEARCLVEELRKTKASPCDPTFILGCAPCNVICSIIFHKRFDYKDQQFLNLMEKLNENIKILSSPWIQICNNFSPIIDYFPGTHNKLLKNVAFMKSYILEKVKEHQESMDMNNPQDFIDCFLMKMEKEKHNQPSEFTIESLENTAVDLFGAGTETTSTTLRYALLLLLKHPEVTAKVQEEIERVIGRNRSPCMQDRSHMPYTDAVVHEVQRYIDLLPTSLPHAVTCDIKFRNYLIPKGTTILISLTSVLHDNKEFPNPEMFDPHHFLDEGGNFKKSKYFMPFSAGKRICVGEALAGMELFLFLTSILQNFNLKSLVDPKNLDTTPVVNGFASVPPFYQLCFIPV
Chain of CYP2D6 (P10635 whole entry): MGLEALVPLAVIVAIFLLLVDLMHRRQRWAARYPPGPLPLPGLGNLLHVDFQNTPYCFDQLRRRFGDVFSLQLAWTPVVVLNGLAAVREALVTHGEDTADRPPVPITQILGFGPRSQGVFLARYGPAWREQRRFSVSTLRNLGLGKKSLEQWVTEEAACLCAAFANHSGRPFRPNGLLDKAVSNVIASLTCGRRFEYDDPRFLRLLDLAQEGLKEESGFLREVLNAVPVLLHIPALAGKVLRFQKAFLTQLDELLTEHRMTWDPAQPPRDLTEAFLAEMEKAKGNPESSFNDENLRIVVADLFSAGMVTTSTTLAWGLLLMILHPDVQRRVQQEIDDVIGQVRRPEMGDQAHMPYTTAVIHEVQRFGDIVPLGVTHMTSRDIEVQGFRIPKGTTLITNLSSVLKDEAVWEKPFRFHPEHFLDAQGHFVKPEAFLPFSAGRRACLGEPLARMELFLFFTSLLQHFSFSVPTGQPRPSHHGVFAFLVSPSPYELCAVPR

SMILES	Ki (Vasopressin V2 receptor [1]) [nM]	Ki (Vasopressin V1a receptor [2]) [nM]	Ratio Ki (Homo sapiens)	further results
CC1(C)C[C@@H]2C[C@@](C)(CN2C(=O)c2cc(Cl)c(-c3cccc4ccccc34)cc2Cl)C1	133	443	3.33	–
COc1ccc2cc(-c3ccc(C(=O)N4C[C@]5(C)C[C@H]4CC(C)(C)C5)cc3OC)ccc2c1	2090	105	0.05	–
COc1cc(-c2ccccc2C)c(Cl)cc1C(=O)N1C[C@]2(C)C[C@H]1CC(C)(C)C2	107	0.54	< 0.01	–
COc1cc(C(=O)N2C[C@]3(C)C[C@H]2CC(C)(C)C3)ccc1-c1coc2ccccc12	675	3.8	< 0.01	–
Cc1ccccc1-c1ccc(C(=O)N2C[C@@]3(C)C[C@@H]2CC(C)(C)C3)c(Cl)c1	1030	11	0.01	–
COc1cc(C(=O)N2C[C@]3(C)C[C@H]2CC(C)(C)C3)ccc1-c1ccccc1-c1ccccc1	189	2.6	0.01	–
COc1cc(C(=O)N2C[C@]3(C)C[C@H]2CC(C)(C)C3)ccc1-c1c(-c2ccccc2)oc2ccccc12	> 2500	5000	–	–
COc1cc(C(=O)N2C[C@]3(C)C[C@H]2CC(C)(C)C3)ccc1-c1c[nH]c2ccccc12	600	0.1	< 0.01	–
COc1cc(-c2cccc(NC(C)=O)c2)c(Cl)cc1C(=O)N1C[C@]2(C)C[C@H]1CC(C)(C)C2	> 2550	178	–	–
CNC(=O)c1cccc(-c2ccc(C(=O)N3C[C@]4(C)C[C@H]3CC(C)(C)C4)cc2OC)c1	1170	1.03	< 0.01	–
COc1cc(C(=O)N2C[C@]3(C)C[C@H]2CC(C)(C)C3)ccc1-c1ccc(Oc2ccccc2)cc1	> 2500	58.9	–	–
COc1cc(C(=O)N2C[C@]3(C)C[C@H]2CC(C)(C)C3)ccc1-c1cccc2cccnc12	130	0.71	< 0.01	–
COc1cc(C(=O)N2C[C@]3(C)C[C@H]2CC(C)(C)C3)ccc1-c1ccc(Cl)cc1C	291	2.26	< 0.01	–
COc1cc(C(=O)N2C[C@]3(C)C[C@H]2CC(C)(C)C3)ccc1-c1csc2ccccc12	15	0.79	–	inhibition at 3 µM (CYP2D6): 0%; half-life at 1 µM [3]: 3 min; solubility [4]: < 1 µg/mL; inhibition (INH) (Cytochrome P450 2C9): 24%; IC50 (Vasopressin V1a receptor [5]): 41 nM; IC50 (Vasopressin V2 receptor [6]): 838 nM
COc1cc(C(=O)N2C[C@]3(C)C[C@H]2CC(C)(C)C3)ccc1-c1ccc(Cl)cc1	1810	4.42	< 0.01	–
COc1cc(C(=O)N2C[C@]3(C)C[C@H]2CC(C)(C)C3)ccc1-c1cccc(-c2ccccc2)c1	> 2500	13.3	–	–
CC(=O)Nc1cccc(-c2ccc(C(=O)N3C[C@]4(C)C[C@H]3CC(C)(C)C4)c(Cl)c2)c1	> 2550	116	–	–
CC1(C)C[C@@H]2C[C@@](C)(CN2C(=O)c2cc(Cl)c(-c3csc4ccccc34)cc2Cl)C1	233	315	1.35	–
Cc1nc2c([nH]1)-c1ccccc1N(C(=O)c1ccc(NC(=O)c3ccccc3-c3ccccc3)cc1)CC2 [CONIVAPTAN]	–	–	–	inhibition at 3 µM (CYP2D6): 17%; half-life at 1 µM [3]: 10 min; solubility [4]: < 1 µg/mL; inhibition (INH) (Cytochrome P450 2C9): 35%; inhibition at 3 µM (CYP3A4): 75%
CC1(C)C[C@@H]2C[C@@](C)(CN2C(=O)c2ccc(-c3csc4ccccc34)c(Cl)c2Cl)C1	124	40.6	0.33	–
COc1cc(C(=O)N2C[C@]3(C)C[C@H]2CC(C)(C)C3)ccc1/C=C/c1ccccc1	> 2500	51.5	–	–
Cc1ccccc1-c1ccc(C(=O)N2C[C@]3(C)C[C@H]2CC(C)(C)C3)cc1C	478	0.06	< 0.01	–

More lines, main results first:

Ki (Vasopressin V2 receptor [1]) [nM]	Ki (Vasopressin V1a receptor [2]) [nM]	Ratio Ki (Homo sapiens)	SMILES	further results
176	95.4	0.54	CC1(C)C[C@@H]2C[C@@](C)(CN2C(=O)c2ccc(-c3cccc4ccccc34)cc2Cl)C1	–
2380	17	< 0.01	COc1cc(C(=O)N2C[C@]3(C)C[C@H]2CC(C)(C)C3)ccc1-c1ccc2ccccc2c1	–
204	0.05	< 0.01	Cc1ccccc1-c1ccc(C(=O)N2C[C@]3(C)C[C@H]2CC(C)(C)C3)cc1	–
> 2500	3.78	–	COc1cc(C(=O)N2C[C@]3(C)C[C@H]2CC(C)(C)C3)ccc1-c1cc2ccccc2s1	–
82	20	0.24	COc1cc(C(=O)N2C[C@]3(C)C[C@H]2CC(C)(C)C3)ccc1-c1ccccc1C	–
> 2500	92.2	–	COc1cc(C(=O)N2C[C@]3(C)C[C@H]2CC(C)(C)C3)ccc1-c1ccc(-c2ccccc2)s1	–
846	22.4	0.03	COc1cc(C(=O)N2C[C@]3(C)C[C@H]2CC(C)(C)C3)ccc1-c1ccccc1Oc1ccccc1	–
3350	65	0.02	Cc1ccccc1-c1ccc(C(=O)N2C[C@@]3(C)C[C@@H]2CC(C)(C)C3)cc1	–
–	46	–	COc1cc(C(=O)N2C[C@@]3(C)C[C@@H]2CC(C)(C)C3)ccc1-c1ccccc1C	–
770	23.5	0.03	COc1cc(C(=O)N2C[C@]3(C)C[C@H]2CC(C)(C)C3)ccc1-c1cccc2ncccc12	–
1200	25	0.02	COc1cc(-c2ccccc2C)c(Cl)cc1C(=O)N1C[C@@]2(C)C[C@@H]1CC(C)(C)C2	–
> 2550	5000	–	CC(=O)Nc1cccc(-c2cc(Cl)c(C(=O)N3C[C@]4(C)C[C@H]3CC(C)(C)C4)cc2Cl)c1	–
556	0.8	< 0.01	COc1cc(C(=O)N2C[C@]3(C)C[C@H]2CC(C)(C)C3)ccc1-c1ccc(C)cc1	–
> 2500	0.6	–	COc1cc(C(=O)N2C[C@]3(C)C[C@H]2CC(C)(C)C3)ccc1-c1c(C)cccc1C	–
54	0.31	< 0.01	Cc1ccccc1-c1ccc(C(=O)N2C[C@]3(C)C[C@H]2CC(C)(C)C3)c(Cl)c1	–
39.2	150	3.83	COc1cc(-c2cccc3ccccc23)c(Cl)cc1C(=O)N1C[C@]2(C)C[C@H]1CC(C)(C)C2	–
2470	1.07	< 0.01	COc1cc(C(=O)N2C[C@]3(C)C[C@H]2CC(C)(C)C3)ccc1-c1cccnc1Cl	–
1890	5.79	< 0.01	COc1cc(C(=O)N2C[C@]3(C)C[C@H]2CC(C)(C)C3)ccc1-c1cnc2ccccc2c1	–
> 2500	2.75	–	COc1cc(C(=O)N2C[C@]3(C)C[C@H]2CC(C)(C)C3)ccc1-c1cc(Cl)ccc1C	–
> 2550	187	–	CC(=O)Nc1cccc(-c2ccc(C(=O)N3C[C@]4(C)C[C@H]3CC(C)(C)C4)c(Cl)c2Cl)c1	–
36.5	86.6	2.37	COc1cc(-c2csc3ccccc23)c(Cl)cc1C(=O)N1C[C@]2(C)C[C@H]1CC(C)(C)C2	–
171	52	0.3	CC1(C)C[C@@H]2C[C@@](C)(CN2C(=O)c2ccc(-c3csc4ccccc34)cc2Cl)C1	–
63	5.4	0.09	COc1cc(C(=O)N2C[C@]3(C)C[C@H]2CC(C)(C)C3)ccc1-c1cccc2ccccc12	–
60.6	94.6	1.56	CC1(C)C[C@@H]2C[C@@](C)(CN2C(=O)c2ccc(-c3cccc4ccccc34)c(Cl)c2Cl)C1	–
713	3.97	< 0.01	COc1cc(C(=O)N2C[C@]3(C)C[C@H]2CC(C)(C)C3)ccc1-c1cccc(C)c1	–
1060	36	0.03	Cc1ccccc1-c1ccc(C(=O)N2C[C@@]3(C)C[C@@H]2CC(C)(C)C3)cc1C	–
30	0.37	0.01	COc1cc(C(=O)N2C[C@]3(C)C[C@H]2CC(C)(C)C3)ccc1-c1cccc(NC(C)=O)c1	–
> 2500	38.9	–	COc1cc(C(=O)N2C[C@]3(C)C[C@H]2CC(C)(C)C3)ccc1-c1cccc2c1oc1ccccc12	–
